{"source": "paper PMC7056512", "about": "(Cancer research, 2020)", "key": {"[1]": {"system": "HNSCC cell lines (013C, 036C, 049C, 067C)", "assay": "nonadherent sphere formation", "type": "cell-based, human", "settings": "1,000nM", "summary_of_the_method": "(§1)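 3x10^3 cells/well in ultra-low-attachment wells with serum-free DMEM/F12 plus 10ng/ml EGF and 10ng/ml bFGF; medium supplemented on days 4, 7 and 10. Spheres (>50µm) imaged, counted and sized (diameter) at day 10. Replicates: 013C n=4 (16 wells); 036C, 049C and 067C n=3 (12 wells).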"}, "[2]": {"system": "HNSCC cells and patient-matched CAFs", "assay": "protein synthesis, methionine analog incorporation", "type": "cell-based, human", "settings": "for suppression of translation: 100nM, all cells; for inhibition of protein synthesis: at concentrations between 10 and 100nM, 1.5h treatment"}, "049C cells [3]": {"system": "049C cells", "assay": "nonadherent sphere formation", "type": "cell-based, human", "settings": "1,000nM, 10 days", "summary_of_the_method": "as §1"}, "049C cells [4]": {"system": "049C cells", "assay": "SRB antiproliferative assay", "type": "cell-based, human", "settings": "read-out: IC50, antiproliferative"}, "036C cells [5]": {"system": "036C cells", "assay": "nonadherent sphere formation", "type": "cell-based, human", "settings": "1,000nM, 10 days", "summary_of_the_method": "as §1"}, "Myc in 049C cells": {"system": "Myc in 049C cells", "assay": "Western blot densitometry of Myc", "type": "cell-based, human", "settings": "24h"}, "013C cells [6]": {"system": "013C cells", "assay": "SRB antiproliferative assay", "type": "cell-based, human", "settings": "read-out: IC50, antiproliferative"}, "19 HNSCC cell lines": {"system": "19 HNSCC cell lines", "assay": "cell growth, CellTiter-Glo, 5 days", "type": "cell-based, human", "settings": "read-out: average IC50, growth, average of 19 HNSCC lines"}, "036C cells [7]": {"system": "036C cells", "assay": "protein synthesis, methionine analog incorporation", "type": "cell-based, human", "settings": "1nM"}, "067C cells [8]": {"system": "067C cells", "assay": "SRB antiproliferative assay", "type": "cell-based, human", "settings": "read-out: IC50, antiproliferative"}, "067C cells [9]": {"system": "067C cells", "assay": "nonadherent sphere formation", "type": "cell-based, human", "settings": "1,000nM, 10 days", "summary_of_the_method": "as §1"}, "013C cells [10]": {"system": "013C cells", "assay": "nonadherent sphere formation", "type": "cell-based, human", "settings": "1,000nM, 10 days", "summary_of_the_method": "as §1"}, "[11]": {"target": "eEF2 release from the ribosome (Homo sapiens, UniProt P13639)", "assay": "co-immunoprecipitation of eEF2 with ribosomal protein RPL13a", "type": "cell-based", "settings": "100nM; 013C and 036C cells"}, "Myc in 036C cells": {"system": "Myc in 036C cells", "assay": "Western blot densitometry of Myc", "type": "cell-based, human", "settings": "24h"}, "Det562 HNSCC cells [12]": {"system": "Det562 HNSCC cells", "settings": "read-out: IC50, proliferation"}, "[13]": {"system": "HNSCC cancer cells (Detroit562, FaDu)", "assay": "clonogenic radio-modulation", "type": "cell-based, human", "settings": "multiple SVC112 doses"}, "CUHN013 CSCs": {"system": "CUHN013 CSCs", "assay": "sphere formation by CSCs sorted from PDX tumors", "type": "cell-based, human", "settings": "1,000nM"}, "CUHN036 PDX": {"system": "CUHN036 PDX", "assay": "PDX efficacy study", "type": "in vivo, Athymic Nude-Foxn1^nu mice", "settings": "for T/C (treatment vs control): twice weekly, day 28", "summary_of_the_method": "(§2)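 Tumor pieces from 4th-8th-generation PDX implanted on both flanks of 6-10-week-old female mice. Anesthetized mice shielded except flank tumors and irradiated at 3 Gy (115 cGy/min) twice weekly for four weeks. Test compound given IP at 60mg/kg right after irradiation and 6h later. Tumors measured twice weekly. ALDH+CD44high CSC fraction measured by flow cytometry on day 28, then related to tumor treatment/control ratio by linear regression.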"}, "013C, 049C, 067C cells": {"system": "013C, 049C, 067C cells", "assay": "ribosome profiling", "type": "cell-based, human", "settings": "1,000nM, 6h", "summary_of_the_method": "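Cells grown 48h in 10cm dishes to ~75% confluence, then treated 6h with DMSO or test compound at 1,000nM. Libraries built with the TruSeq Ribo Profile mammalian protocol. Total mRNA fragments and ribosome-protected fragments sequenced on Illumina HiSeq. RPF counts normalised to RNA-seq, with a >2-fold enrichment cutoff.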"}, "CUHN004 PDX": {"system": "CUHN004 PDX", "assay": "PDX efficacy study", "type": "in vivo, Athymic Nude-Foxn1^nu mice"}, "013C cells [14]": {"system": "013C cells", "assay": "protein synthesis, methionine analog incorporation", "type": "cell-based, human", "settings": "10nM"}, "CUHN036 CSCs": {"system": "CUHN036 CSCs", "assay": "sphere formation by CSCs sorted from PDX tumors", "type": "cell-based, human", "settings": "1,000nM", "summary_of_the_method": "(§3)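 CSCs sorted from PDX tumours plated at 1x10^4 per well in ultra-low-attachment wells. Medium was serum-free DMEM/F12 with 10ng/ml EGF and 10ng/ml bFGF, supplemented on days 4, 7 and 10. After 14 days, all spheres >50µm imaged, counted and diameter measured.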"}, "Myc in 067C cells": {"system": "Myc in 067C cells", "assay": "Western blot densitometry of Myc", "type": "cell-based, human", "settings": "24h"}, "[15]": {"system": "four non-transformed normal lines", "assay": "clonogenic radio-modulation", "type": "cell-based"}, "CUHN047 PDX": {"system": "CUHN047 PDX", "assay": "PDX efficacy study", "type": "in vivo, Athymic Nude-Foxn1^nu mice", "settings": "for T/C (treatment vs control): twice weekly, day 28", "summary_of_the_method": "as §2"}, "067C cells [16]": {"system": "067C cells", "assay": "protein synthesis, methionine analog incorporation", "type": "cell-based, human", "settings": "1nM"}, "Det562 HNSCC cells [17]": {"system": "Det562 HNSCC cells", "assay": "clonogenic survival assay", "type": "cell-based, human", "settings": "read-out: IC50, clonogenicity, drug 24h, then 9 days growth"}, "CUHN013 PDX": {"system": "CUHN013 PDX", "assay": "PDX efficacy study", "type": "in vivo, Athymic Nude-Foxn1^nu mice", "summary_of_the_method": "as §2"}, "CUHN004 CSCs": {"system": "CUHN004 CSCs", "assay": "sphere formation by CSCs sorted from PDX tumors", "type": "cell-based, human", "settings": "1,000nM", "summary_of_the_method": "as §3"}, "Myc in 013C cells": {"system": "Myc in 013C cells", "assay": "Western blot densitometry of Myc", "type": "cell-based, human", "settings": "24h"}, "[18]": {"target": "cap-independent translation of capless luciferase mRNA", "assay": "in vitro translation of uncapped poly", "type": "biochemical, rabbit", "settings": "read-out: IC50, in vitro cap-independent translation; 30 min at 30°C"}, "036C cells [19]": {"system": "036C cells", "assay": "SRB antiproliferative assay", "type": "cell-based, human", "settings": "read-out: IC50, antiproliferative"}, "[20]": {"settings": "SVC112 alone, 60mg/kg IP at 0h and 6h"}, "[21]": {"settings": "radiation (3Gy) plus SVC112 60mg/kg"}, "[22]": {"settings": "radiation plus SVC112, by day 28"}}, "note": "Read-outs that look alike come from different tables or passages of the source."}
{"molecule": "COC(=O)C[C@](O)(CCCC(C)(C)O)C(=O)O[C@@H]1C(OC)=C[C@]23CCCN2CCc2cc4c(cc2[C@H]13)OCO4", "note": "[HHT, Homoharringtonine, reference compound]", "values": [{"measurement": "sphere formation", "setting": "[1]", "value": "blocked nearly all sphere formation"}, {"measurement": "suppression of translation", "setting": "[2]", "value": "> 85", "unit": "%"}, {"measurement": "inhibition of protein synthesis", "setting": "[2]", "value": "Greater than 75%"}]}
{"molecule": "Meta Br-N-29-H derivative of RA-VII [SVC112]", "values": [{"measurement": "sphere formation blocked", "setting": "049C cells [3]", "value": 48, "unit": "%"}, {"measurement": "IC50", "setting": "049C cells [4]", "value": 24.1, "unit": "nM"}, {"measurement": "sphere formation blocked", "setting": "036C cells [5]", "value": 100, "unit": "%"}, {"measurement": "Myc reduction", "setting": "Myc in 049C cells", "value": "> 80", "unit": "%"}, {"measurement": "IC50", "setting": "013C cells [6]", "value": 50.5, "unit": "nM"}, {"measurement": "IC50", "setting": "19 HNSCC cell lines", "value": 155, "unit": "nM"}, {"measurement": "decrease of protein synthesis", "setting": "036C cells [7]", "value": "> 50", "unit": "%"}, {"measurement": "IC50", "setting": "067C cells [8]", "value": 9.3, "unit": "nM"}, {"measurement": "sphere formation blocked", "setting": "067C cells [9]", "value": 79, "unit": "%"}, {"measurement": "sphere formation blocked", "setting": "013C cells [10]", "value": 74, "unit": "%"}, {"measurement": "release of eEF2 from the ribosome (immunoprecipitation of eEF2 with Rpl13a)", "setting": "[11]", "value": "blocked the release of eEF2 from the ribosome"}, {"measurement": "Myc reduction", "setting": "Myc in 036C cells", "value": "> 80", "unit": "%"}, {"measurement": "IC50", "setting": "Det562 HNSCC cells [12]", "value": "~280", "unit": "nM"}, {"measurement": "dose-modifying factor (DMF) of radiation", "setting": "[13]", "value": "> 1"}, {"measurement": "sphere formation by CSCs", "setting": "CUHN013 CSCs", "value": "formed fewer, albeit normal-sized spheres"}, {"measurement": "T/C (treatment vs control)", "setting": "CUHN036 PDX; [20]", "value": "0.45±0.12"}, {"measurement": "T/C (treatment vs control)", "setting": "CUHN036 PDX; [21]", "value": "0.08±0.08"}, {"measurement": "tumors that continued to regress and did not regrow after ending treatment", "setting": "CUHN036 PDX; radiation plus SVC112, after end of treatment", "value": "six of eight"}, {"measurement": "tumors with complete regression", "setting": "CUHN036 PDX; [22]", "value": "four of twelve"}, {"measurement": "decrease of CSC fraction (ALDH+CD44hi) in tumors", "setting": "CUHN036 PDX; radiation plus SVC112, day 28", "value": 10.4, "unit": "fold"}, {"measurement": "increase in captured ribosome protected fragments of DUSP1", "setting": "013C, 049C, 067C cells", "value": 238, "unit": "fold"}, {"measurement": "increase in captured ribosome protected fragments of MAFF", "setting": "013C, 049C, 067C cells", "value": 346, "unit": "fold"}, {"measurement": "increase in captured ribosome protected fragments of NUAK2", "setting": "013C, 049C, 067C cells", "value": 666, "unit": "fold"}, {"measurement": "increase in captured ribosome protected fragments of SERTAD1", "setting": "013C, 049C, 067C cells", "value": 1699, "unit": "fold"}, {"measurement": "T/C (treatment vs control)", "setting": "CUHN004 PDX; radiation (3Gy) plus SVC112 60mg/kg, twice weekly, day 28", "value": "0.19±0.05"}, {"measurement": "decrease of CSC fraction (ALDH+CD44hi) in tumors", "setting": "CUHN004 PDX; radiation plus SVC112, day 28", "value": 7.9, "unit": "fold"}, {"measurement": "inhibition of protein synthesis", "setting": "013C cells [14]", "value": "~ 50%"}, {"measurement": "sphere formation by CSCs", "setting": "CUHN036 CSCs", "value": "blocked sphere formation"}, {"measurement": "Myc reduction", "setting": "Myc in 067C cells", "value": "> 80", "unit": "%"}, {"measurement": "dose-modifying factor (DMF) of radiation", "setting": "[15]", "value": "near or below 1"}, {"measurement": "T/C (treatment vs control)", "setting": "CUHN047 PDX; [20]", "value": "0.37±0.07"}, {"measurement": "T/C (treatment vs control)", "setting": "CUHN047 PDX; [21]", "value": "−0.02±0.03"}, {"measurement": "tumors with complete regression", "setting": "CUHN047 PDX; [22]", "value": "six out of ten"}, {"measurement": "decrease of CSC fraction (ALDH+CD44hi) in tumors", "setting": "CUHN047 PDX; radiation plus SVC112, day 28", "value": 7.6, "unit": "fold"}, {"measurement": "decrease of protein synthesis", "setting": "067C cells [16]", "value": "> 50", "unit": "%"}, {"measurement": "IC50", "setting": "Det562 HNSCC cells [17]", "value": "~15", "unit": "nM"}, {"measurement": "suppression of translation", "setting": "[2]", "value": "> 85", "unit": "%"}, {"measurement": "inhibition of protein synthesis", "setting": "[2]", "value": "Greater than 75%"}, {"measurement": "tumor response", "setting": "CUHN013 PDX; SVC112 alone or with radiation, twice weekly", "value": "did not respond to any treatment"}, {"measurement": "decrease of CSC fraction (ALDH+CD44hi) in tumors", "setting": "CUHN013 PDX; radiation plus SVC112, day 28", "value": 2.4, "unit": "fold"}, {"measurement": "sphere formation by CSCs", "setting": "CUHN004 CSCs", "value": "blocked sphere formation"}, {"measurement": "Myc level, % of baseline", "setting": "Myc in 013C cells", "value": "> 60", "unit": "%"}, {"measurement": "IC50", "setting": "[18]", "value": "81 ± 16", "unit": "nM"}, {"measurement": "IC50", "setting": "036C cells [19]", "value": 3.8, "unit": "nM"}]}
